Our source for the inhibition and IC50 values is ChEMBL document CHEMBL4014339, “Discovery of 1,4-Benzodiazepine-2,5-dione (BZD) Derivatives as Dual Nucleotide Binding Oligomerization Domain Containing 1/2 (NOD1/NOD2) Antagonists Sensitizing Paclitaxel (PTX) To Suppress Lewis Lung Carcinoma (LLC) Growth in Vivo” (J Med Chem, 2017).

Active and inactive are the calls of the source. The rule behind the calls is not given here.

A word on the inhibition: it is the change of the read-out against control, counted positive when it falls. As usually defined, the IC50 is the concentration needed to halve the response being measured.

Assay [1] addresses T1, Nucleotide-binding oligomerization domain-containing protein 2 (Homo sapiens, UniProt Q9HC29). Kind of assay: Antagonist activity at human NOD2 expressed in HEK-Blue cells assessed as inhibition of MDP-stimulated cell activation at 5 uM preincubated for 3 hrs followed by MDP addition measured after 20 hrs by SEAP reporter gene assay. It is filed as cell-based. For orientation: Reporter assays use an easily measured gene product as a stand-in for the process of interest.

The target in assay [2] is T1, Nucleotide-binding oligomerization domain-containing protein 2. Put plainly: Antagonist activity at human NOD2 expressed in HEK-Blue cells assessed as inhibition of MDP-stimulated cell activation preincubated for 3 hrs followed by MDP addition measured after 20 hrs by SEAP reporter gene assay. The class given is cell-based. The essentials: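 HEK-Blue hNOD1 or hNOD2 cells preincubated with compound 3 h, then stimulated 20 h with C12-iE-DAP 50 ng/mL (NOD1) or MDP 100 ng/mL (NOD2); SEAP in supernatant quantified. Primary screen at 10 μM, hits repeated in triplicate; IC50 from dose-response, mean ± SD (n = 3), only for compounds reaching ≥50% inhibition at the screening concentration.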

The target of assay [3] is Toll-like receptor 4 (Homo sapiens) (UniProt O00206). Kind of assay: Inhibition of human TLR4 expressed in HEK-Blue cells assessed as reduction in LPS-EK-stimulated SEAP release preincubated for 3 hrs followed by LPS-EK addition measured after 20 hrs by spectrophotometric analysis. It is filed as cell-based.
Assay [4] addresses Receptor-interacting serine/threonine-protein kinase 2 (Homo sapiens) (UniProt O43353). Kind of assay: Inhibition of recombinant human N-terminal GST tagged RIPK2 (1 to 299 residues) expressed in baculovirus infected Sf9 insect cells assessed as decrease in MBP phosphorylation at 10 uM preincubated with compound followed by ATP addition measured after 60 mins by ADP-Glo assay. On the technique in general: In ADP-Glo the light output rises with the ADP produced.

Assay [5] has as its target T2, Nucleotide-binding oligomerization domain-containing protein 1 (Homo sapiens) (UniProt Q9Y239).
T2 sequence (whole entry): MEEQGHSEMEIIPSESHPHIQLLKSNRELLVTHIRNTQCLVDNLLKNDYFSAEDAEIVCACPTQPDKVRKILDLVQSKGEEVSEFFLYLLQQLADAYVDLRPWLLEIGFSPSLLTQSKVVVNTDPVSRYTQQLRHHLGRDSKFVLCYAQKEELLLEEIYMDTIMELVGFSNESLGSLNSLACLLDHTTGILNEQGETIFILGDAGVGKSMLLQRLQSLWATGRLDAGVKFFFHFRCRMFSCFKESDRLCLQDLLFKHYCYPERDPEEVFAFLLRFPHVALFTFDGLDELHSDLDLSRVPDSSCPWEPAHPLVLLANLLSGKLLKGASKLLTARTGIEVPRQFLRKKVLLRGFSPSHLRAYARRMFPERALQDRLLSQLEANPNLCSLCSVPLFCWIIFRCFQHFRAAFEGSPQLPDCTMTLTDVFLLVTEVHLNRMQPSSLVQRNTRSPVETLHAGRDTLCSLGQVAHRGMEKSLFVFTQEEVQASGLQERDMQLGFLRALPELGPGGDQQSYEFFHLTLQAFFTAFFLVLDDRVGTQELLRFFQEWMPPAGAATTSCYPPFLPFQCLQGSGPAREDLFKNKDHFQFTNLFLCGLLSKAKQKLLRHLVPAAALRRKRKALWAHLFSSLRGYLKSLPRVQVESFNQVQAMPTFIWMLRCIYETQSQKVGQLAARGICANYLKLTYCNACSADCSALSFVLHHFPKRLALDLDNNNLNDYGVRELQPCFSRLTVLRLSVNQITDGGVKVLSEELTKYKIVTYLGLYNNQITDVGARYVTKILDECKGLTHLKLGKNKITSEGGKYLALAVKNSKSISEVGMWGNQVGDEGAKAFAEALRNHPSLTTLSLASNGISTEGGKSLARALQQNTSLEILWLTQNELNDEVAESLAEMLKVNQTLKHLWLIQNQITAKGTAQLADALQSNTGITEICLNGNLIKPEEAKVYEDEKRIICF
Kind of assay: Inhibition of NOD1 in human PBMC-derived macrophages assessed as reduction in C12-iE-DAP-stimulated TNFalpha mRNA expression preincubated for 1 hr followed by C12-iE-DAP stimulation for 90 mins by RT-qPCR analysis. The essentials: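 Human CD14+ monocytes from donor PBMC, differentiated 7 days with M-CSF 20 ng/mL to macrophages; 1.0 × 10^6 cells pretreated 1 h with compound (final 0.1% DMSO), then C12-iE-DAP 500 ng/mL or MDP 5 μg/mL for 90 min. IL-6/TNF-α mRNA by qRT-PCR, normalized to GAPDH; stimulated response set to 100%.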

Assay [6] concerns the target T2, Nucleotide-binding oligomerization domain-containing protein 1 (Homo sapiens). Kind of assay: Inhibition of NOD1 in human THP1 cells assessed as suppression of C12-iE-DAP-stimulated JNK phosphorylation at 1 to 10 uM preincubated for 1 hr followed by C12-iE-DAP stimulation after 45 mins by Western blot analysis. It is filed as cell-based. The essentials: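 PMA (20 ng/mL, 48 h)-differentiated THP1 macrophages rested 24 h in PMA-free medium, serum-starved (0.1% FBS) overnight, pretreated 1 h with compound, stimulated 45 min with C12-iE-DAP 50 ng/mL. Lysates run on 8% SDS-PAGE, immunoblotted for phospho and total RIP2, p38, JNK, ERK and IκBα.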
Background: Immunoblotting shows a protein as a band on a membrane.

Assay [7] has the same target. Kind of assay: Inhibition of NOD1 in human PBMC-derived macrophages assessed as reduction in C12-iE-DAP-stimulated RIP2 phosphorylation at 1 to 10 uM preincubated for 1 hr followed by C12-iE-DAP stimulation for 45 mins by Western blot analysis.
Assay [8] shares this target. Kind of assay: Inhibition of NOD1 in human PBMC-derived macrophages assessed as reduction in C12-iE-DAP-stimulated ERK phosphorylation at 1 to 10 uM preincubated for 1 hr followed by C12-iE-DAP stimulation for 45 mins by Western blot analysis.
Assay [9] has the same target. Put plainly: Inhibition of NOD1 in human PBMC-derived macrophages assessed as reduction of C12-iE-DAP-mediated decrease in IkBalpha levels at 1 to 10 uM preincubated for 1 hr followed by C12-iE-DAP stimulation for 45 mins by Western blot analysis.
The target of assay [10] is T1, Nucleotide-binding oligomerization domain-containing protein 2. Kind of assay: Inhibition of NOD2 in human PBMC-derived macrophages assessed as reduction in MDP-stimulated p38 phosphorylation at 1 to 10 uM preincubated for 1 hr followed by MDP stimulation for 1 hr by Western blot analysis.
For assay [11] the target is unchanged. Put plainly: Inhibition of NOD2 in human PBMC-derived macrophages assessed as reduction in MDP-stimulated ERK phosphorylation at 1 to 10 uM preincubated for 1 hr followed by MDP stimulation for 1 hr by Western blot analysis.
For assay [12] the target is unchanged. Put plainly: Inhibition of NOD2 in human PBMC-derived macrophages assessed as reduction of MDP-mediated decrease in IkBalpha levels at 1 to 10 uM preincubated for 1 hr followed by MDP stimulation for 1 hr by Western blot analysis.

T1 sequence (Q9HC29 whole entry, the tested form may be a part): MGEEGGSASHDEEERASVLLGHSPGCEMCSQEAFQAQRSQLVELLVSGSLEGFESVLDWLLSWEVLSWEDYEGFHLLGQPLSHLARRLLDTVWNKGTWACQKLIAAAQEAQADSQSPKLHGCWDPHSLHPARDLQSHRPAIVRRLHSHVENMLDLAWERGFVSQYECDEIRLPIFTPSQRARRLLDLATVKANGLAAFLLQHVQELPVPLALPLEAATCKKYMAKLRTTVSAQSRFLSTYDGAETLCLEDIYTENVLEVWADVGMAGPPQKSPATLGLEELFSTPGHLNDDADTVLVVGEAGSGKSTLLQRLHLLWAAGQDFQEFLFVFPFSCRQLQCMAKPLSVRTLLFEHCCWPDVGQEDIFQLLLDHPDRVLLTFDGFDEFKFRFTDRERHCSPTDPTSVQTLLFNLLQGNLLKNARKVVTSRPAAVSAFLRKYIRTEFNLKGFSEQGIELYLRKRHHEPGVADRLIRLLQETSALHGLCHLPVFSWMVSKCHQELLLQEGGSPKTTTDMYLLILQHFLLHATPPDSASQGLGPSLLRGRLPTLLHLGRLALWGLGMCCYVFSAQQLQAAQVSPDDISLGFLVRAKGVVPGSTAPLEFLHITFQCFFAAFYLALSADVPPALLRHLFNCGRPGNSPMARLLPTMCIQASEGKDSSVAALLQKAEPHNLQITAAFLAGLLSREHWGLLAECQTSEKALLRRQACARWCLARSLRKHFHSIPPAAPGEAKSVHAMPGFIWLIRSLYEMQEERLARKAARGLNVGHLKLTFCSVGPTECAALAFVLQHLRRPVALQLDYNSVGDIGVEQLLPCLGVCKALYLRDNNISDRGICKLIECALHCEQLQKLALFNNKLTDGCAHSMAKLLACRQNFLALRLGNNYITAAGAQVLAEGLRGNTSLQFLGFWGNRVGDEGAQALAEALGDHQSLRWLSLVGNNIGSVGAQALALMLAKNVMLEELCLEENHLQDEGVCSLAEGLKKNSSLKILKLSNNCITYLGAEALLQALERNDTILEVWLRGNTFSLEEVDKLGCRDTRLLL
Receptor-interacting serine/threonine-protein kinase 2 (Homo sapiens), sequence (O43353 whole entry, the tested form may be a part): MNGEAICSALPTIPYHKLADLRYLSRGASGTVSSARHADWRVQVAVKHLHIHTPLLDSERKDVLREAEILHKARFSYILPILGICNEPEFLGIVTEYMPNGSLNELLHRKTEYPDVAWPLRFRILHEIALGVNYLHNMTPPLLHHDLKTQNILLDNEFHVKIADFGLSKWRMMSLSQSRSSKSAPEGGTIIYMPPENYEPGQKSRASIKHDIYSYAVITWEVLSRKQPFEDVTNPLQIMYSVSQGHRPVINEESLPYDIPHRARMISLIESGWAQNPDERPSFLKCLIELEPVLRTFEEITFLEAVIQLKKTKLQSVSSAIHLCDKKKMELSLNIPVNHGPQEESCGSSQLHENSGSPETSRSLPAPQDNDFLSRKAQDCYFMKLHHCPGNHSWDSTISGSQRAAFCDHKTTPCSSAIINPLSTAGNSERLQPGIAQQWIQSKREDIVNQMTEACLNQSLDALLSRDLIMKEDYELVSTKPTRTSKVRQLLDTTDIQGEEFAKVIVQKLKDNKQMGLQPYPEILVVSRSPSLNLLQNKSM
Toll-like receptor 4 (Homo sapiens), sequence (O00206 whole entry, the tested form may be a part): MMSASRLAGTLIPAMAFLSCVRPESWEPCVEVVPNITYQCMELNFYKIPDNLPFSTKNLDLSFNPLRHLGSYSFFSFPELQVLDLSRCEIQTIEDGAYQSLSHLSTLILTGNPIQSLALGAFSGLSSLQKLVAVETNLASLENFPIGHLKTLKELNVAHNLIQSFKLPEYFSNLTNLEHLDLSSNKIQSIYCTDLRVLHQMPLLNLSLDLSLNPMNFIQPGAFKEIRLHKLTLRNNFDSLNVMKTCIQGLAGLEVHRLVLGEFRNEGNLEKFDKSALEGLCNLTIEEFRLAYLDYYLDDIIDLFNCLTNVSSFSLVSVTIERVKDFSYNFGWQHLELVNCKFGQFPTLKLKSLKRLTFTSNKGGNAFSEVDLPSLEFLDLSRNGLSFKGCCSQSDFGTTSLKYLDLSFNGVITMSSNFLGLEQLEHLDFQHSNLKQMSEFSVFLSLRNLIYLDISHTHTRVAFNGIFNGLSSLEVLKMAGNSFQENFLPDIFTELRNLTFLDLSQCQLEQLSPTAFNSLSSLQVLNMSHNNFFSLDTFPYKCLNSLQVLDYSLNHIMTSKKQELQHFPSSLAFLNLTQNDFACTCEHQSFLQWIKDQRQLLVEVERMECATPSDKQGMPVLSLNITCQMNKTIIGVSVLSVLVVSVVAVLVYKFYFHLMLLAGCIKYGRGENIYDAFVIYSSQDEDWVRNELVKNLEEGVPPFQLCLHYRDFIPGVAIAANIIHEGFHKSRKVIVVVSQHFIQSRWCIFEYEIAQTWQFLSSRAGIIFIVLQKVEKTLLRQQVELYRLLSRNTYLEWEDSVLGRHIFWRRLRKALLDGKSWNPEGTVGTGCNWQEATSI

In the case of `CCCNC(=O)CC[C@H]1NC(=O)c2cc(Oc3cccc(N(C)C)c3)c(NC(=O)COCc3ccccc3)cc2NC1=O`, the inhibition was 60.9% in assay [1] and “Dose-dependent effect” in assay [5]. In addition, the IC50 in assay [2] worked out at 4.16 µM. Further, the inhibition entry in assay [3] and in [4] was “inactive” throughout. For the same compound, the inhibition result in assay [6], in [7], in assay [8], in assay [9], in assay [10] and in assay [11] was “Active” throughout. The inhibition entry in assay [12] was “Active”.
